Source: ChEMBL document CHEMBL1921704, “Discovery of N-aryl-2-acylindole human glucagon receptor antagonists” (Bioorg Med Chem Lett, 2011)
pIC50: −log10 of the molar value.

Legend:
Glucagon receptor [1] = target: T1, Glucagon receptor (Homo sapiens, UniProt P47871); assay: Displacement of [125I]-glucagon from human glucagon receptor expressed in CHO cells after 4 to 12 hrs by scintillation proximity assay; assay type: cell-based
Outline: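 Scintillation proximity assay on membranes from CHO cells expressing hGCGR, measuring inhibition of ¹²⁵I-labelled glucagon binding. IC50 reported as the average rounded to two significant figures, with standard error of the mean when more than one measurement was made.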

Glucagon receptor [2] = target: T1, Glucagon receptor; assay: Antagonist activity at human glucagon receptor expressed in CHO cells assessed as inhibition of forskolin/glucagon-induced cAMP production preincubated for 30 mins before glucagon challenge measured after 30 mins using [125I]-cAMP by liquid scintillation counting; assay type: functional, cell-based
Outline: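 Glucagon-induced cAMP production measured in CHO cells transfected with hGCGR. IC50 reported as the average rounded to two significant figures, with SEM when measured more than once.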

[3] = Plasma clearance in rat at 1 mg/kg, iv and 2 mg/kg, po; assay type: ADME, organism-based
Outline: (§1)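 Rat PK with dosing at 1 mg/kg IV and 2 mg/kg PO, vehicle DMSO/water/PEG400 15:35:55. Parameters were plasma clearance, Vd, t1/2, dose-normalised PO AUC and Cmax, and %F.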

[4] = Volume of distribution in rat at 1 mg/kg, iv and 2 mg/kg, po; assay type: ADME, organism-based; conditions: in vivo; outline: as §1
[5] = Half life in rat at 1 mg/kg, iv and 2 mg/kg, po; assay type: ADME, organism-based; conditions: in vivo; outline: as §1
Rattus norvegicus [6] = assay: Dose normalised AUC in rat at 2 mg/kg, po; assay type: ADME, organism-based; set-up: dose 2 mg/kg, route oral; conditions: in vivo; outline: as §1
Rattus norvegicus [7] = assay: Dose normalised Cmax in rat at 1 mg/kg, iv and 2 mg/kg, po; assay type: ADME, organism-based; conditions: in vivo; outline: as §1
[8] = Oral bioavailability in rat at 2 mg/kg; assay type: ADME, organism-based; conditions: in vivo; outline: as §1
[9] = Solubility of the compound; assay type: physicochemical

T1 sequence (P47871 whole entry): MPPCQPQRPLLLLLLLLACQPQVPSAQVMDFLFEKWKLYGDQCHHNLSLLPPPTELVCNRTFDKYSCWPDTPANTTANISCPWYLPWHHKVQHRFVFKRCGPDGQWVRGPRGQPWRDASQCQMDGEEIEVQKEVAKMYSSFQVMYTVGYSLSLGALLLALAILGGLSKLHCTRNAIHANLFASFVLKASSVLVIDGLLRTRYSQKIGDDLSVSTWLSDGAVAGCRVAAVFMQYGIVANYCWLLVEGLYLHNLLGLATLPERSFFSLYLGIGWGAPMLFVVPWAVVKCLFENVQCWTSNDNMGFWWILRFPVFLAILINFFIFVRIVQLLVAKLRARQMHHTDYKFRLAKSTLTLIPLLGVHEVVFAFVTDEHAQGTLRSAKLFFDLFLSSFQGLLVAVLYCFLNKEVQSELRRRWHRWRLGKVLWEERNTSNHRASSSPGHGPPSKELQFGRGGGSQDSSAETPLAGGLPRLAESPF

Compound `CCCC[C@@H](Cc1ccc(C(=O)NCCC(=O)O)cc1)C(=O)c1cc2cc(Cl)ccc2n1-c1cccc(C(F)(F)F)c1` has a pIC50 (Glucagon receptor [1]) of 7.80 and a pIC50 (Glucagon receptor [2]) of 7.38.
With `CCCC(Cc1ccc(C(=O)NCCC(=O)O)cc1)C(=O)c1cc2cc(Cl)ccc2n1-c1ccc(C(F)(F)F)cc1` (single isomer, unassigned) the pIC50 (Glucagon receptor [1]) was 7.51 and the pIC50 (Glucagon receptor [2]) was 7.52.
With `CCCC(Cc1ccc(C(=O)NCCC(=O)O)cc1)C(=O)c1cc2cc(Cl)ccc2n1-c1ccc2c(c1)OCCO2` (single isomer, unassigned) the pIC50 (Glucagon receptor [1]) was 7.55 and the pIC50 (Glucagon receptor [2]) was 7.31.
With `CCCC(Cc1ccc(C(=O)NCCC(=O)O)cc1)C(=O)c1cc2cc(Cl)ccc2n1-c1ccc(Cl)c(C(F)(F)F)c1` (single isomer, unassigned) the pIC50 (Glucagon receptor [1]) was 7.92, the pIC50 (Glucagon receptor [2]) was 7.77 and the clearance [3] was 0.552 L/h/kg. For the same compound, the Vd [4] was 0.84 L/kg, the half-life [5] was 1.3 h and the AUC/dose (Rattus norvegicus [6]) was 0.52 µM·h. It also gave a Cmax/dose (Rattus norvegicus [7]) of 0.15 µM and a bioavailability [8] of 17%.
In the case of `CCCC(Cc1ccc(C(=O)NCCC(=O)O)cc1)C(=O)c1cc2cc(Cl)ccc2n1-c1cccc(F)c1` (single isomer, unassigned), the pIC50 (Glucagon receptor [1]) was 7.33 and the pIC50 (Glucagon receptor [2]) was 6.82.
Compound `CCCC(Cc1ccc(C(=O)NCCC(=O)O)cc1)C(=O)c1cc2cc(Cl)ccc2n1-c1cc(C)cc(C)c1` (single isomer, unassigned) has a pIC50 (Glucagon receptor [1]) of 6.92.
For `Cn1/c(=N\c2ccc(OC(F)(F)F)cc2)n(Cc2ccc(C(=O)Nc3nnn[nH]3)cc2)c2cc(Cl)c(Cl)cc21`, the solubility [9] was “Insoluble”.
